Each structure is given as a SMILES string. Values after ≈ are worked out from the molar mass of the structure shown. Active and inactive are the calls of the source. No cut-off for these calls is given here.

Assay [1] deals with Cryptococcus neoformans. Description: Antifungal activity against Cryptococcus neoformans var. grubii H99 after 48 hrs by serial dilution method. It is filed as functional. The procedure, abridged:
(§1)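 Broth serial dilution per NCCLS. Medium was RPMI 1640 buffered with 0.165M MOPS, NaHCO3 (0.2%) and NaOH (0.27%). Strains were pre-grown in YPD at 30 °C with shaking. Inoculum 10³ CFU/mL; compounds in DMSO. Plates incubated at 35 °C for 48 h. MIC80 is the concentration giving 80% inhibition.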

Assay [2] deals with Candida albicans. Description: Antifungal activity against Candida albicans SC5314 after 48 hrs by serial dilution method. Conditions: SC5314, 48 h. Type of assay: functional. The procedure, abridged:
as §1

The test system of assay [3] is Cryptococcus neoformans. Description: Antifungal activity against Cryptococcus neoformans var. grubii ATCC 34877 after 48 hrs by serial dilution method. Type of assay: functional. Conditions: var. grubii ATCC 34877, 48 h. The procedure, abridged: as §1
For assay [4], the system named is Cryptococcus neoformans. The experiment in a line: Antibiofilm activity against Cryptococcus neoformans var. grubii H99 at 0.062 ug/mL after 24 hrs by XTT analysis relative to control. Type of assay: functional. The essentials: (§2)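 H99 cells at 1.0×10^6 CFU/mL in RPMI 1640 left to adhere 90 min at 37 °C. Non-adherent cells were removed and the wells washed three times with PBS. Fresh RPMI with drug (0.062-8 µg/mL) or drug-free control was added, then 24 h more at 37 °C. Formation rate by XTT reduction. Means ± SD of three independent experiments; ANOVA and t-test.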
A general note: Tetrazolium assays rely on reduction of a dye to a coloured formazan, in cell work by metabolically active cells.

The test system of assay [5] is Cryptococcus neoformans. The experiment in a line: Antibiofilm activity against Cryptococcus neoformans var. grubii H99 at 0.062 to 8 ug/mL after 24 hrs by XTT analysis. It is filed as functional, organism-based. The procedure, abridged:
as §2

Assay [6] deals with Cryptococcus neoformans. The experiment in a line: Inhibition of melanin production in Cryptococcus neoformans var. grubii H99 at 16 ug/mL. It is filed as functional, organism-based. The procedure, abridged:
(§3)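 PBS-washed exponential H99 cells at 1×10^6 cells/mL in RPMI 1640 with drug. Drops placed on L-DOPA (melanin) or urea (urease) medium and incubated at 37 °C. Read-out: black versus white colonies for melanin, red medium for urease.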

Assay [7] has as its system Cryptococcus neoformans. The experiment in a line: Inhibition of urease production in Cryptococcus neoformans var. grubii H99 at 64 ug/mL. Type of assay: functional, organism-based. The essentials:
as §3

Assay [8] relates to Cryptococcus neoformans. Description: Fungistatic activity against Cryptococcus neoformans var. grubii H99 at 0.25 ug/mL up to 48 hrs by time-growth curve assay. It is filed as functional, organism-based.
Assay [9] has as its system Cryptococcus neoformans. Description: Fungistatic activity against Cryptococcus neoformans var. grubii H99 up to 48 hrs by time-growth curve assay. It is filed as functional, organism-based. The essentials: (§4)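 Exponential H99 cells at 2×10^6 cells/mL in 5 mL RPMI 1640 with drug (0.062-1 µg/mL) or DMSO control. Shaken at 200 rpm, 30 °C. Cells counted at 0, 3, 6, 9, 12, 24 and 48 h. Three independent experiments.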

For assay [10], the system named is Cryptococcus neoformans. Description: Fungicidal activity against Cryptococcus neoformans var. grubii H99 at 2 ug/mL after 48 hrs by time-kill assay. It is filed as functional, organism-based. The essentials: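 Time-kill: PBS-washed exponential H99 cells at 2×10^6 cells/mL in 5 mL RPMI 1640 with drug, shaken (200 rpm) at 30 °C. Samples taken at 0, 6, 12, 24 and 48 h, diluted and plated on SDA. CFU counted after 48 h at 30 °C.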

Assay [11] relates to Cryptococcus neoformans. Description: Induction of apoptosis in Cryptococcus neoformans var. grubii H99 assessed as early apoptotic cells at 0.5 ug/mL after 24 hrs by annexin V-FITC/propidium iodide staining-based flow cytometric analysis (reference value: 1.05%). Type of assay: functional.
Assay [12] concerns Cryptococcus neoformans. The experiment in a line: Induction of apoptosis in Cryptococcus neoformans var. grubii H99 assessed as late apoptotic cells at 0.5 ug/mL after 24 hrs by annexin V-FITC/propidium iodide staining-based flow cytometric analysis (reference value: 0.15%). Type of assay: functional. (In flow cytometry, cells or beads pass a laser one at a time.)
The subject of assay [13] is Cryptococcus neoformans. Description: Induction of apoptosis in Cryptococcus neoformans var. grubii H99 assessed as necrotic cells at 0.5 ug/mL after 24 hrs by annexin V-FITC/propidium iodide staining-based flow cytometric analysis (reference value: 0.19%). It is filed as functional.
In assay [14] the test system is Cryptococcus neoformans. Description: Induction of apoptosis in Cryptococcus neoformans var. grubii H99 assessed as early apoptotic cells at 1 ug/mL after 24 hrs by annexin V-FITC/propidium iodide staining-based flow cytometric analysis (reference value: 1.05%). Type of assay: functional.
Assay [15] deals with Cryptococcus neoformans. The experiment in a line: Induction of apoptosis in Cryptococcus neoformans var. grubii H99 assessed as late apoptotic cells at 1 ug/mL after 24 hrs by annexin V-FITC/propidium iodide staining-based flow cytometric analysis (reference value: 0.15%). It is filed as functional.
Assay [16] relates to Cryptococcus neoformans. The experiment in a line: Induction of apoptosis in Cryptococcus neoformans var. grubii H99 assessed as necrotic cells at 1 ug/mL after 24 hrs by annexin V-FITC/propidium iodide staining-based flow cytometric analysis (reference value: 0.19%). It is filed as functional.
Assay [17] deals with Cryptococcus neoformans. Description: Induction of apoptosis in Cryptococcus neoformans var. grubii H99 assessed as early apoptotic cells at 2 ug/mL after 24 hrs by annexin V-FITC/propidium iodide staining-based flow cytometric analysis (reference value: 1.05%). It is filed as functional.
The subject of assay [18] is Cryptococcus neoformans. The experiment in a line: Induction of apoptosis in Cryptococcus neoformans var. grubii H99 assessed as late apoptotic cells at 2 ug/mL after 24 hrs by annexin V-FITC/propidium iodide staining-based flow cytometric analysis (reference value: 0.15%). It is filed as functional.
The subject of assay [19] is Cryptococcus neoformans. The experiment in a line: Induction of apoptosis in Cryptococcus neoformans var. grubii H99 assessed as necrotic cells at 2 ug/mL after 24 hrs by annexin V-FITC/propidium iodide staining-based flow cytometric analysis (reference value: 0.19%). It is filed as functional.
The test system of assay [20] is Cryptococcus neoformans. Description: Cell cycle arrest in Cryptococcus neoformans var. grubii H99 assessed as accumulation of cells at G1 phase at 0.5 ug/mL after 24 hrs by propidium iodide staining-based flow cytometric analysis (reference value: 12.24%). It is filed as functional. The essentials:
(§5)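 Exponential H99 cells washed three times with PBS and set at 5×10^5 cells/mL in RPMI 1640. Dosed 0.5, 1 or 2 µg/mL and shaken (200 rpm) at 30 °C for 24 h. Walls digested 1 h at 30 °C in PBS with 0.24% snailase, then fixed overnight in 70% ethanol. Stained with 50 µg/mL PI, 4 °C, 30 min; ~1×10^6 cells read by flow cytometry.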

Assay [21] deals with Cryptococcus neoformans. The experiment in a line: Cell cycle arrest in Cryptococcus neoformans var. grubii H99 assessed as accumulation of cells at G1 phase at 1 ug/mL after 24 hrs by propidium iodide staining-based flow cytometric analysis (reference value: 12.24%). It is filed as functional. The procedure, abridged: as §5
Assay [22] deals with Cryptococcus neoformans. Description: Cell cycle arrest in Cryptococcus neoformans var. grubii H99 assessed as accumulation of cells at G1 phase at 2 ug/mL after 24 hrs by propidium iodide staining-based flow cytometric analysis (reference value: 12.24%). Type of assay: functional. The essentials: as §5
The test system of assay [23] is Cryptococcus neoformans. The experiment in a line: Cell cycle arrest in Cryptococcus neoformans var. grubii H99 assessed as decrease in cells at S phase at 0.5 to 2 ug/mL after 24 hrs by propidium iodide staining-based flow cytometric analysis. It is filed as functional, organism-based. The essentials:
as §5

Assay [24] deals with Cryptococcus neoformans. The experiment in a line: Fungistatic activity against Cryptococcus neoformans var. grubii H99 assessed as inhibition of cell growth at 1 ug/mL up to 48 hrs by time-growth curve assay. To be noted: read-out: GI. Type of assay: functional. The procedure, abridged: as §4
Assay [25] has as its system Cryptococcus gattii. The experiment in a line: Antifungal activity against Cryptococcus gattii ATCC 14116 after 48 hrs by serial dilution method. Conditions: ATCC 14116, 48 h.

The MIC80 is the lowest concentration that inhibits either 80% of growth or 80% of the strains tested, depending on the study. A higher MIC80 goes with weaker potency. For `COc1ccc(-c2noc3c2C(=O)c2sccc2C3=O)cc1`, the values for the MIC80 in [1] and in assay [2] were 1 µg/mL (≈ 3.21 µM) and greater than 64 µg/mL, respectively.
As for `COc1cccc(-c2noc3c2C(=O)c2sccc2C3=O)c1`, the MIC80 in assay [1] and in assay [2] was greater than 64 µg/mL in each case.
As for `COc1ccccc1-c1noc2c1C(=O)c1sccc1C2=O`, the results for the MIC80 in [1] and in assay [2] were 0.5 µg/mL (≈ 1.61 µM) and greater than 64 µg/mL, respectively.
For `Cc1ccccc1-c1noc2c1C(=O)c1sccc1C2=O` the same measures were 0.25 µg/mL (≈ 0.847 µM) and greater than 64 µg/mL.
As to `O=C1c2ccsc2C(=O)c2c(-c3cccc(Cl)c3)noc21`, the MIC80 in assay [1] and in assay [2] was greater than 64 µg/mL in each case.
For the molecule `O=C1c2ccsc2C(=O)c2c(-c3cccs3)noc21`, the MIC80 is 2 µg/mL (≈ 6.96 µM) in assay [1] and greater than 64 µg/mL in [2].
The matching figures for `Cc1cccc(-c2noc3c2C(=O)c2sccc2C3=O)c1`: 1 µg/mL (≈ 3.39 µM) and greater than 64 µg/mL.
For the molecule `O=C1c2ccsc2C(=O)c2c(-c3ccsc3)noc21`, the MIC80 in assay [1] is 1 µg/mL (≈ 3.48 µM); in [2], greater than 64 µg/mL.
As to `CCc1noc2c1C(=O)c1sccc1C2=O`, the MIC80 in assay [1] was determined as 0.031 µg/mL (≈ 0.133 µM); in assay [2] it was 2 µg/mL (≈ 8.57 µM); in [3], 0.12 µg/mL (≈ 0.514 µM); in assay [25], 0.25 µg/mL (≈ 1.07 µM). Moreover, the Activity is greater than 80% in assay [4]; “Dose-dependent effect” in assay [9]; 20.49% in assay [11]; 3.33% in assay [12]; 1.35% in assay [13]; 39.23% in [14]. Moreover, the Activity in [15] is recorded as 5.39%; in [16] it was 0.51%; in [17], 50.7%; in assay [18] it was 6.78%; in assay [19], 0.32%; in assay [20] it was 50.21%. Besides, the Activity was 49.14% in assay [21] and 48.61% in [22]. Also, the outcome in [5], in assay [8], in assay [10] and in assay [23] was Active. Also, the inhibition result in [6] and in assay [7] was “Active” each time. Further, the inhibition of growth at 1 µg/mL in [24] came to 100%.
`O=C1c2ccsc2C(=O)c2c(-c3ccccc3F)noc21`: the figures for the MIC80 in assay [1] and in assay [2] were 0.25 µg/mL (≈ 0.835 µM) and greater than 64 µg/mL, respectively.
Turning to `O=C1c2ccsc2C(=O)c2c(-c3ccccc3Cl)noc21`, the MIC80 is 0.25 µg/mL (≈ 0.792 µM) in assay [1] and greater than 64 µg/mL in assay [2].

The record behind these values is ChEMBL document CHEMBL4368921, “Discovery of novel simplified isoxazole derivatives of sampangine as potent anti-cryptococcal agents” (2019).
